These compounds were tested on Pseudomonas aeruginosa (assay: Antimicrobial activity against Pseudomonas aeruginosa RCMB 102002 at 5 mg/ml by agar diffusion technique). Details: read-out: DIZ.
Assay type: functional
How it was run: (§1)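 Agar well diffusion. Test compounds and reference standard drugs were diluted to 5.0, 2.5 and 1.0 mg/mL and applied to 0.6 cm wells. Inhibition zone beyond the control was scored as 0 (no inhibition), + (0.1–0.5 cm), ++ (0.6–1.0 cm) or +++ (1.0–1.5 cm).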

| Compound | zone of inhibition at 5000 µg/mL [mm] |
| --- | --- |
| O=C(N[C@H](CO)[C@H](O)c1ccc([N+](=O)[O-])cc1)C(Cl)Cl [CHLORAMPHENICOL] | 10 |
| CN(C/C=C/C#CC(C)(C)C)Cc1cccc2ccccc12 [TERBINAFINE] | 10 |

The compounds below were run on Staphylococcus aureus (assay: Antimicrobial activity against Staphylococcus aureus RCMB 106001 at 2.5 mg/ml by agar diffusion technique). Details: read-out: DIZ.
Assay type: functional
How it was run: as §1

| Compound | zone of inhibition at 2500 µg/mL [mm] |
| --- | --- |
| O=C(N[C@H](CO)[C@H](O)c1ccc([N+](=O)[O-])cc1)C(Cl)Cl [CHLORAMPHENICOL] | 6 |
| CN(C/C=C/C#CC(C)(C)C)Cc1cccc2ccccc12 [TERBINAFINE] | 6 |

What follows are compounds tested on Candida albicans (assay: Antimicrobial activity against Candida albicans RCMB 005003 at 1 mg/ml by agar diffusion technique). Details: read-out: DIZ.
Assay type: functional
How it was run: as §1

| Compound | zone of inhibition at 1000 µg/mL [mm] |
| --- | --- |
| O=C(N[C@H](CO)[C@H](O)c1ccc([N+](=O)[O-])cc1)C(Cl)Cl [CHLORAMPHENICOL] | 6 |
| CN(C/C=C/C#CC(C)(C)C)Cc1cccc2ccccc12 [TERBINAFINE] | 6 |

What follows are compounds tested on Syncephalastrum racemosum (assay: Antimicrobial activity against Syncephalastrum racemosum RCMB 016001 at 2.5 mg/ml by agar diffusion technique). Details: read-out: DIZ.
Assay type: functional
How it was run: as §1

| Compound | zone of inhibition at 2500 µg/mL [mm] |
| --- | --- |
| O=C(N[C@H](CO)[C@H](O)c1ccc([N+](=O)[O-])cc1)C(Cl)Cl [CHLORAMPHENICOL] | 10 |
| CN(C/C=C/C#CC(C)(C)C)Cc1cccc2ccccc12 [TERBINAFINE] | 10 |

These compounds were tested on Escherichia coli (assay: Antimicrobial activity against Escherichia coli RCMB 103001 at 1 mg/ml by agar diffusion technique). Details: read-out: DIZ.
Assay type: functional
How it was run: as §1

| Compound | zone of inhibition at 1000 µg/mL [mm] |
| --- | --- |
| O=C(N[C@H](CO)[C@H](O)c1ccc([N+](=O)[O-])cc1)C(Cl)Cl [CHLORAMPHENICOL] | 6 |
| CN(C/C=C/C#CC(C)(C)C)Cc1cccc2ccccc12 [TERBINAFINE] | 6 |

These compounds were tested on Staphylococcus aureus (assay: Antimicrobial activity against Staphylococcus aureus RCMB 106001 at 5 mg/ml by agar diffusion technique). Details: read-out: DIZ.
Assay type: functional
How it was run: as §1

| Compound | zone of inhibition at 5000 µg/mL [mm] |
| --- | --- |
| O=C(N[C@H](CO)[C@H](O)c1ccc([N+](=O)[O-])cc1)C(Cl)Cl [CHLORAMPHENICOL] | 6 |
| CN(C/C=C/C#CC(C)(C)C)Cc1cccc2ccccc12 [TERBINAFINE] | 6 |

These compounds were tested on Penicillium italicum (assay: Antimicrobial activity against Penicillium italicum RCMB 001018 at 1 mg/ml by agar diffusion technique). Details: read-out: DIZ.
Assay type: functional
How it was run: as §1

| Compound | zone of inhibition at 1000 µg/mL [mm] |
| --- | --- |
| O=C(N[C@H](CO)[C@H](O)c1ccc([N+](=O)[O-])cc1)C(Cl)Cl [CHLORAMPHENICOL] | 6 |
| CN(C/C=C/C#CC(C)(C)C)Cc1cccc2ccccc12 [TERBINAFINE] | 6 |

The compounds below were run on Syncephalastrum racemosum (assay: Antimicrobial activity against Syncephalastrum racemosum RCMB 016001 at 1 mg/ml by agar diffusion technique). Details: read-out: DIZ.
Assay type: functional
How it was run: as §1

| Compound | zone of inhibition at 1000 µg/mL [mm] |
| --- | --- |
| O=C(N[C@H](CO)[C@H](O)c1ccc([N+](=O)[O-])cc1)C(Cl)Cl [CHLORAMPHENICOL] | 10 |
| CN(C/C=C/C#CC(C)(C)C)Cc1cccc2ccccc12 [TERBINAFINE] | 10 |

These compounds were tested on Staphylococcus aureus (assay: Antimicrobial activity against Staphylococcus aureus RCMB 106001 at 1 mg/ml by agar diffusion technique). Details: read-out: DIZ.
Assay type: functional
How it was run: as §1

| Compound | zone of inhibition at 1000 µg/mL [mm] |
| --- | --- |
| O=C(N[C@H](CO)[C@H](O)c1ccc([N+](=O)[O-])cc1)C(Cl)Cl [CHLORAMPHENICOL] | 6 |
| CN(C/C=C/C#CC(C)(C)C)Cc1cccc2ccccc12 [TERBINAFINE] | 6 |

The compounds below were run on Syncephalastrum racemosum (assay: Antimicrobial activity against Syncephalastrum racemosum RCMB 016001 at 5 mg/ml by agar diffusion technique). Details: read-out: DIZ.
Assay type: functional
How it was run: as §1

| Compound | zone of inhibition at 5000 µg/mL [mm] |
| --- | --- |
| O=C(N[C@H](CO)[C@H](O)c1ccc([N+](=O)[O-])cc1)C(Cl)Cl [CHLORAMPHENICOL] | 10 |
| CN(C/C=C/C#CC(C)(C)C)Cc1cccc2ccccc12 [TERBINAFINE] | 10 |

Each compound was assayed on Bacillus subtilis (assay: Antimicrobial activity against Bacillus subtilis RCMB 101001 at 5 mg/ml by agar diffusion technique). Details: read-out: DIZ.
Assay type: functional
How it was run: as §1

| Compound | zone of inhibition at 5000 µg/mL [mm] |
| --- | --- |
| O=C(N[C@H](CO)[C@H](O)c1ccc([N+](=O)[O-])cc1)C(Cl)Cl [CHLORAMPHENICOL] | 10 |
| CN(C/C=C/C#CC(C)(C)C)Cc1cccc2ccccc12 [TERBINAFINE] | 10 |

What follows are compounds tested on Penicillium italicum (assay: Antimicrobial activity against Penicillium italicum RCMB 001018 at 5 mg/ml by agar diffusion technique). Details: read-out: DIZ.
Assay type: functional
How it was run: as §1

| Compound | zone of inhibition at 5000 µg/mL [mm] |
| --- | --- |
| O=C(N[C@H](CO)[C@H](O)c1ccc([N+](=O)[O-])cc1)C(Cl)Cl [CHLORAMPHENICOL] | 10 |
| CN(C/C=C/C#CC(C)(C)C)Cc1cccc2ccccc12 [TERBINAFINE] | 10 |

Each compound was assayed on Escherichia coli (assay: Antimicrobial activity against Escherichia coli RCMB 103001 at 2.5 mg/ml by agar diffusion technique). Details: read-out: DIZ.
Assay type: functional
How it was run: as §1

| Compound | zone of inhibition at 2500 µg/mL [mm] |
| --- | --- |
| O=C(N[C@H](CO)[C@H](O)c1ccc([N+](=O)[O-])cc1)C(Cl)Cl [CHLORAMPHENICOL] | 6 |
| CN(C/C=C/C#CC(C)(C)C)Cc1cccc2ccccc12 [TERBINAFINE] | 6 |

The compounds below were run on Aspergillus fumigatus (assay: Antimicrobial activity against Aspergillus fumigatus RCMB 002008 at 1 mg/ml by agar diffusion technique). Details: read-out: DIZ.
Assay type: functional
How it was run: as §1

| Compound | zone of inhibition at 1000 µg/mL [mm] |
| --- | --- |
| O=C(N[C@H](CO)[C@H](O)c1ccc([N+](=O)[O-])cc1)C(Cl)Cl [CHLORAMPHENICOL] | 6 |
| CN(C/C=C/C#CC(C)(C)C)Cc1cccc2ccccc12 [TERBINAFINE] | 6 |

Each compound was assayed on Bacillus subtilis (assay: Antimicrobial activity against Bacillus subtilis RCMB 101001 at 1 mg/ml by agar diffusion technique). Details: read-out: DIZ.
Assay type: functional
How it was run: as §1

| Compound | zone of inhibition at 1000 µg/mL [mm] |
| --- | --- |
| O=C(N[C@H](CO)[C@H](O)c1ccc([N+](=O)[O-])cc1)C(Cl)Cl [CHLORAMPHENICOL] | 6 |
| CN(C/C=C/C#CC(C)(C)C)Cc1cccc2ccccc12 [TERBINAFINE] | 6 |

The compounds below were run on Pseudomonas aeruginosa (assay: Antimicrobial activity against Pseudomonas aeruginosa RCMB 102002 at 2.5 mg/ml by agar diffusion technique). Details: read-out: DIZ.
Assay type: functional
How it was run: as §1

| Compound | zone of inhibition at 2500 µg/mL [mm] |
| --- | --- |
| O=C(N[C@H](CO)[C@H](O)c1ccc([N+](=O)[O-])cc1)C(Cl)Cl [CHLORAMPHENICOL] | 10 |
| CN(C/C=C/C#CC(C)(C)C)Cc1cccc2ccccc12 [TERBINAFINE] | 10 |

The compounds below were run on Escherichia coli (assay: Antimicrobial activity against Escherichia coli RCMB 103001 at 5 mg/ml by agar diffusion technique). Details: read-out: DIZ.
Assay type: functional
How it was run: as §1

| Compound | zone of inhibition at 5000 µg/mL [mm] |
| --- | --- |
| O=C(N[C@H](CO)[C@H](O)c1ccc([N+](=O)[O-])cc1)C(Cl)Cl [CHLORAMPHENICOL] | 6 |
| CN(C/C=C/C#CC(C)(C)C)Cc1cccc2ccccc12 [TERBINAFINE] | 6 |

Each compound was assayed on Candida albicans (assay: Antimicrobial activity against Candida albicans RCMB 005003 at 2.5 mg/ml by agar diffusion technique). Details: read-out: DIZ.
Assay type: functional
How it was run: as §1

| Compound | zone of inhibition at 2500 µg/mL [mm] |
| --- | --- |
| O=C(N[C@H](CO)[C@H](O)c1ccc([N+](=O)[O-])cc1)C(Cl)Cl [CHLORAMPHENICOL] | 6 |
| CN(C/C=C/C#CC(C)(C)C)Cc1cccc2ccccc12 [TERBINAFINE] | 6 |

What follows are compounds tested on Candida albicans (assay: Antimicrobial activity against Candida albicans RCMB 005003 at 5 mg/ml by agar diffusion technique). Details: read-out: DIZ.
Assay type: functional
How it was run: as §1

| Compound | zone of inhibition at 5000 µg/mL [mm] |
| --- | --- |
| O=C(N[C@H](CO)[C@H](O)c1ccc([N+](=O)[O-])cc1)C(Cl)Cl [CHLORAMPHENICOL] | 6 |
| CN(C/C=C/C#CC(C)(C)C)Cc1cccc2ccccc12 [TERBINAFINE] | 6 |

Each compound was assayed on Bacillus subtilis (assay: Antimicrobial activity against Bacillus subtilis RCMB 101001 at 2.5 mg/ml by agar diffusion technique). Details: read-out: DIZ.
Assay type: functional
How it was run: as §1

| Compound | zone of inhibition at 2500 µg/mL [mm] |
| --- | --- |
| O=C(N[C@H](CO)[C@H](O)c1ccc([N+](=O)[O-])cc1)C(Cl)Cl [CHLORAMPHENICOL] | 10 |
| CN(C/C=C/C#CC(C)(C)C)Cc1cccc2ccccc12 [TERBINAFINE] | 10 |

What follows are compounds tested on Penicillium italicum (assay: Antimicrobial activity against Penicillium italicum RCMB 001018 at 2.5 mg/ml by agar diffusion technique). Details: read-out: DIZ.
Assay type: functional
How it was run: as §1

| Compound | zone of inhibition at 2500 µg/mL [mm] |
| --- | --- |
| O=C(N[C@H](CO)[C@H](O)c1ccc([N+](=O)[O-])cc1)C(Cl)Cl [CHLORAMPHENICOL] | 10 |
| CN(C/C=C/C#CC(C)(C)C)Cc1cccc2ccccc12 [TERBINAFINE] | 10 |

Each compound was assayed on Aspergillus fumigatus (assay: Antimicrobial activity against Aspergillus fumigatus RCMB 002008 at 2.5 mg/ml by agar diffusion technique). Details: read-out: DIZ.
Assay type: functional
How it was run: as §1

| Compound | zone of inhibition at 2500 µg/mL [mm] |
| --- | --- |
| O=C(N[C@H](CO)[C@H](O)c1ccc([N+](=O)[O-])cc1)C(Cl)Cl [CHLORAMPHENICOL] | 10 |
| CN(C/C=C/C#CC(C)(C)C)Cc1cccc2ccccc12 [TERBINAFINE] | 10 |

The compounds below were run on Aspergillus fumigatus (assay: Antimicrobial activity against Aspergillus fumigatus RCMB 002008 at 5 mg/ml by agar diffusion technique). Details: read-out: DIZ.
Assay type: functional
How it was run: as §1

| Compound | zone of inhibition at 5000 µg/mL [mm] |
| --- | --- |
| O=C(N[C@H](CO)[C@H](O)c1ccc([N+](=O)[O-])cc1)C(Cl)Cl [CHLORAMPHENICOL] | 10 |
| CN(C/C=C/C#CC(C)(C)C)Cc1cccc2ccccc12 [TERBINAFINE] | 10 |

Each compound was assayed on Pseudomonas aeruginosa (assay: Antimicrobial activity against Pseudomonas aeruginosa RCMB 102002 at 1 mg/ml by agar diffusion technique). Details: read-out: DIZ.
Assay type: functional
How it was run: as §1

| Compound | zone of inhibition at 1000 µg/mL [mm] |
| --- | --- |
| O=C(N[C@H](CO)[C@H](O)c1ccc([N+](=O)[O-])cc1)C(Cl)Cl [CHLORAMPHENICOL] | 6 |
| CN(C/C=C/C#CC(C)(C)C)Cc1cccc2ccccc12 [TERBINAFINE] | 6 |

Source: ChEMBL document CHEMBL1629465, “Efficient synthesis of novel 1,2,4-triazole fused acyclic and 21-28 membered macrocyclic and/or lariat macrocyclic oxaazathia crown compounds with potential antimicrobial activity” (2010)
